What all share (type): functional
For one experiment, the system named is Cyberlindnera jadinii. In words: Antifungal activity against Candida utilis ATCC 29950 assessed as growth inhibition zone at 50 ug after 24 by Kirby-Bauer agar diffusion assay. The conditions noted are these: Williopsis jadinii, read-out: IZ. Summed up:
(§1)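 Disk diffusion on yeast nitrogen base agar, swabbed with a McFarland 0.5 suspension in saline. 6 mm cellulose disks carried 10 µL of a 5 mg/mL CH2Cl2 stock (50 ug per disk), air-dried, three disks per plate. Plates were sealed and incubated 24 h at 37°C. Cleared inhibition zones were measured and averaged over triplicates.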
On the technique in general: A growth-free zone around the sample is the usual read-out of agar diffusion tests.

Another experiment deals with Nakaseomyces glabratus. In words: Antifungal activity against Candida glabrata ATCC 15126 assessed as growth inhibition zone at 50 ug after 24 hrs by Kirby-Bauer agar diffusion assay. As to conditions: ATCC 15126, 24 h, read-out: IZ. Summed up:
as §1

The next experiment has as its system Candida tropicalis. In words: Antifungal activity against Candida tropicalis clinical isolate assessed as growth inhibition zone at 50 ug after 24 hrs by Kirby-Bauer agar diffusion assay. The conditions noted are these: read-out: IZ. Summed up:
as §1

Another experiment relates to Pichia kudriavzevii. In words: Antifungal activity against Candida krusei ATCC 14243 assessed as growth inhibition zone at 50 ug after 24hrs by Kirby-Bauer agar diffusion assay. The conditions noted are these: ATCC 14243, 24 h, read-out: IZ. Summed up:
as §1

For another experiment, the system named is Kluyveromyces marxianus. In words: Antifungal activity against Candida kefyr ATCC 20409 assessed as growth inhibition zone at 50 ug after 24 hrs by Kirby-Bauer agar diffusion assay. As to conditions: ATCC 20409, 24 h, read-out: IZ. Summed up: as §1
A further experiment concerns Candida parapsilosis. In words: Antifungal activity against Candida parapsilosis ATCC 22019 assessed as growth inhibition zone at 50 ug after 24 hrs by Kirby-Bauer agar diffusion assay. The conditions noted are these: Lodderomyces parapsilosis, ATCC 22019, 24 h; read-out: IZ. Summed up: as §1
The test system of the next experiment is Candida albicans. In words: Antifungal activity against Candida albicans ATCC 2091 assessed as growth inhibition zone at 50 ug after 24 hrs by Kirby-Bauer agar diffusion assay. As to conditions: ATCC 2091, 24 h, read-out: IZ. Summed up:
as §1

Another experiment deals with Clavispora lusitaniae. Kind of experiment: Antifungal activity against Candida lusitaniae ATCC 34449 assessed as growth inhibition zone at 50 ug after 24 by Kirby-Bauer agar diffusion assay. As to conditions: read-out: IZ. Summed up:
as §1

For 16 compounds, zone of inhibition results are on record in ChEMBL document CHEMBL1156595, “Studies on the antifungal properties of N-thiolated beta-lactams” (2008).

Each structure is given as a SMILES string.

On to `CO[C@H]1C(=O)N(SC)[C@H]1c1cc(F)c(F)c(F)c1`, for which the zone of inhibition at 50 µg/disc with Cyberlindnera jadinii turned out to be 29 mm; in the experiment with Nakaseomyces glabratus it was 18 mm; in the experiment with Candida tropicalis, 19 mm; in the experiment on Pichia kudriavzevii, 0 mm; with Kluyveromyces marxianus, 17 mm; in the experiment with Candida parapsilosis, 34 mm. Moreover, the zone of inhibition at 50 µg/disc in the experiment on Candida albicans and with Clavispora lusitaniae was 25 mm throughout.

For `CSN1C(=O)[C@H](Oc2ccccc2)[C@@H]1/C=C/c1ccccc1`, the zone of inhibition at 50 µg/disc was determined as 0 mm in the experiment on Cyberlindnera jadinii; 9 mm in the experiment with Nakaseomyces glabratus; 0 mm with Candida tropicalis; 0 mm with Pichia kudriavzevii; 0 mm with Kluyveromyces marxianus; 0 mm with Candida parapsilosis. Further, the zone of inhibition at 50 µg/disc in the experiment on Candida albicans and in the experiment with Clavispora lusitaniae was 0 mm each time.

Take `CO[C@H]1C(=O)N(SC)[C@H]1c1ccc(Br)cc1`: the zone of inhibition at 50 µg/disc with Cyberlindnera jadinii was determined as 17 mm; in the experiment with Nakaseomyces glabratus, 19 mm; in the experiment on Candida tropicalis it was 20 mm; in the experiment on Pichia kudriavzevii, 0 mm; in the experiment with Kluyveromyces marxianus, 17 mm; in the experiment on Candida parapsilosis, 23 mm. For the same compound, the results for the zone of inhibition at 50 µg/disc in the experiment on Candida albicans and with Clavispora lusitaniae were 25 mm and 17 mm, respectively.

Turning to `CSN1C(=O)[C@@H](OC(C)=O)[C@H]1c1ccccc1`, the zone of inhibition at 50 µg/disc is 16 mm with Cyberlindnera jadinii; 0 mm in the experiment on Nakaseomyces glabratus; 11 mm in the experiment on Candida tropicalis; 0 mm in the experiment with Pichia kudriavzevii; 0 mm in the experiment with Kluyveromyces marxianus; 0 mm in the experiment with Candida parapsilosis. The zone of inhibition at 50 µg/disc with Candida albicans came out at 14 mm; in the experiment with Clavispora lusitaniae, 10 mm.

As to `CO[C@H]1C(=O)N(SC)[C@H]1c1cccc(Br)c1`, the zone of inhibition at 50 µg/disc stood at 14 mm in the experiment on Cyberlindnera jadinii; 17 mm in the experiment with Nakaseomyces glabratus; 18 mm with Candida tropicalis; 0 mm in the experiment on Pichia kudriavzevii; 14 mm in the experiment on Kluyveromyces marxianus; 18 mm in the experiment with Candida parapsilosis. The zone of inhibition at 50 µg/disc came to 20 mm in the experiment with Candida albicans and 15 mm in the experiment with Clavispora lusitaniae.

For `CO[C@H]1C(=O)N(SC)[C@H]1c1cccc(I)c1`, the zone of inhibition at 50 µg/disc with Cyberlindnera jadinii was found to be 15 mm; in the experiment with Nakaseomyces glabratus, 19 mm; with Candida tropicalis, 14 mm; in the experiment with Pichia kudriavzevii it was 0 mm; in the experiment with Kluyveromyces marxianus, 15 mm; in the experiment on Candida parapsilosis it was 22 mm. Besides, the results for the zone of inhibition at 50 µg/disc in the experiment with Candida albicans and in the experiment on Clavispora lusitaniae were 14 mm and 19 mm, respectively.

As for `CSN1C(=O)[C@H](OC(C)=O)[C@@H]1/C=C/c1ccccc1`, the zone of inhibition at 50 µg/disc in the experiment on Cyberlindnera jadinii turned out to be 13 mm; in the experiment with Nakaseomyces glabratus, 14 mm; in the experiment with Candida tropicalis, 0 mm; with Pichia kudriavzevii, 0 mm; in the experiment on Kluyveromyces marxianus, 12 mm; in the experiment on Candida parapsilosis, 0 mm. The zone of inhibition at 50 µg/disc with Candida albicans and with Clavispora lusitaniae was 0 mm throughout.

In the case of `CO[C@H]1C(=O)N(SC)[C@H]1c1cc(F)cc(F)c1F`, the zone of inhibition at 50 µg/disc in the experiment with Cyberlindnera jadinii was 16 mm; in the experiment with Nakaseomyces glabratus, 11 mm; with Candida tropicalis, 24 mm; in the experiment with Pichia kudriavzevii, 0 mm; in the experiment with Kluyveromyces marxianus, 15 mm; with Candida parapsilosis, 22 mm. In addition, the results for the zone of inhibition at 50 µg/disc in the experiment with Candida albicans and in the experiment with Clavispora lusitaniae were 18 mm and 17 mm, respectively.

Regarding `CSN1C(=O)[C@H](Oc2ccccc2)[C@@H]1CCc1ccccc1`, the zone of inhibition at 50 µg/disc turned out to be 21 mm in the experiment with Cyberlindnera jadinii; 18 mm with Nakaseomyces glabratus; 19 mm with Candida tropicalis; 0 mm with Pichia kudriavzevii; 19 mm in the experiment with Kluyveromyces marxianus; 14 mm in the experiment with Candida parapsilosis. In addition, the zone of inhibition at 50 µg/disc in the experiment on Candida albicans was 25 mm; in the experiment on Clavispora lusitaniae, 14 mm.

As to `CO[C@H]1C(=O)N(SC)[C@H]1c1cccc(Cl)c1`, the zone of inhibition at 50 µg/disc was 19 mm with Cyberlindnera jadinii; 21 mm in the experiment with Nakaseomyces glabratus; 20 mm in the experiment with Candida tropicalis; 0 mm in the experiment on Pichia kudriavzevii; 13 mm in the experiment with Kluyveromyces marxianus; 28 mm in the experiment on Candida parapsilosis. The zone of inhibition at 50 µg/disc turned out to be 23 mm in the experiment with Candida albicans and 13 mm in the experiment with Clavispora lusitaniae.

Consider `CO[C@H]1C(=O)N(SC)[C@H]1c1ccc(Cl)cc1Cl`, for which the zone of inhibition at 50 µg/disc in the experiment with Cyberlindnera jadinii came out at 21 mm; in the experiment on Nakaseomyces glabratus, 32 mm; in the experiment on Candida tropicalis, 23 mm; in the experiment on Pichia kudriavzevii it was 0 mm; with Kluyveromyces marxianus it was 28 mm; in the experiment with Candida parapsilosis it was 31 mm. Also, the zone of inhibition at 50 µg/disc in the experiment on Candida albicans came out at 27 mm; in the experiment with Clavispora lusitaniae it was 22 mm.

Turning to `CO[C@H]1C(=O)N(SC)[C@H]1c1cc(Cl)cc(Cl)c1Cl`, the zone of inhibition at 50 µg/disc in the experiment with Cyberlindnera jadinii came to 19 mm; in the experiment with Nakaseomyces glabratus, 31 mm; with Candida tropicalis, 22 mm; in the experiment with Pichia kudriavzevii it was 0 mm; in the experiment on Kluyveromyces marxianus, 30 mm; in the experiment with Candida parapsilosis it was 26 mm. The zone of inhibition at 50 µg/disc with Candida albicans and with Clavispora lusitaniae was 23 mm each time.

Turning to `CO[C@H]1C(=O)N(SC)[C@H]1c1ccccc1Br`, the zone of inhibition at 50 µg/disc came to 25 mm in the experiment with Cyberlindnera jadinii; 17 mm with Nakaseomyces glabratus; 21 mm with Candida tropicalis; 0 mm in the experiment on Pichia kudriavzevii; 13 mm with Kluyveromyces marxianus; 40 mm in the experiment on Candida parapsilosis. Besides, the zone of inhibition at 50 µg/disc in the experiment on Candida albicans is 25 mm; in the experiment on Clavispora lusitaniae, 19 mm.

Regarding `CO[C@H]1C(=O)N(SC)[C@H]1c1ccccc1F`, the zone of inhibition at 50 µg/disc in the experiment with Cyberlindnera jadinii is 14 mm; in the experiment with Nakaseomyces glabratus, 0 mm; with Candida tropicalis, 0 mm; in the experiment on Pichia kudriavzevii, 0 mm; in the experiment with Kluyveromyces marxianus, 15 mm; with Candida parapsilosis it was 19 mm. Further, the zone of inhibition at 50 µg/disc with Candida albicans is 15 mm; with Clavispora lusitaniae, 0 mm.

In the case of `CO[C@H]1C(=O)N(SC)[C@H]1c1cc(F)c(F)cc1F`, the zone of inhibition at 50 µg/disc with Cyberlindnera jadinii was found to be 14 mm; in the experiment on Nakaseomyces glabratus, 14 mm; with Candida tropicalis it was 20 mm; with Pichia kudriavzevii, 0 mm; in the experiment with Kluyveromyces marxianus it was 16 mm; with Candida parapsilosis it was 22 mm. In addition, the zone of inhibition at 50 µg/disc in the experiment with Candida albicans is 25 mm; in the experiment with Clavispora lusitaniae it was 14 mm.

As to `CO[C@H]1C(=O)N(SC)[C@H]1c1ccc(F)cc1`, the zone of inhibition at 50 µg/disc in the experiment on Nakaseomyces glabratus was found to be 0 mm; in the experiment on Candida tropicalis, 0 mm; in the experiment with Pichia kudriavzevii it was 0 mm; in the experiment on Candida parapsilosis it was 21 mm; in the experiment with Candida albicans, 16 mm; in the experiment on Clavispora lusitaniae, 0 mm.
